Data published in EPA's CvTdb concentration-time database.

Columns and labels:
Hamster = assay: concentration in plasma after dosing; details: dosed: 2,4-Dichlorophenoxyacetic acid, 8.0 mg/kg, oral, Male, Syrian Golden
Outline: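 A PubMed search, classifier screening and manual review identified published in vivo toxicokinetic studies, which together with two structured collections supplied concentration-versus-time and amount-versus-time points. Points were mostly digitised from plot screenshots with WebPlotDigitizer, otherwise copied from tables. Dose, route, subject details and medium were hand-curated from each paper, and sampling and analytical methods are those of the sources, often unreported.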

Mouse [1] = assay: concentration in plasma after dosing; details: 0.25 h; dosed: 2-Hydroxy-4-methoxybenzophenone; 500 mg/kg; oral; Male; B6C3F1
Rat [2] = assay: concentration in plasma after dosing; details: dosed: 2-Hydroxy-4-methoxybenzophenone, 250 mg/kg, oral, Male, F344
Mouse [3] = assay: concentration in plasma after dosing; details: 0.25 h; dosed: 2-Hydroxy-4-methoxybenzophenone; 250 mg/kg; oral; Female; B6C3F1
Rat [4] = assay: concentration in plasma after dosing; details: 6 h; dosed: 2-Hydroxy-4-methoxybenzophenone; 500 mg/kg; oral; Male; F344
Rat [5] = assay: concentration in plasma after dosing; details: 10 min; dosed: 2-Hydroxy-4-methoxybenzophenone; 100 mg/kg; oral; Male; F344
Mouse [6] = assay: concentration in plasma after dosing; details: dosed: 2-Hydroxy-4-methoxybenzophenone, 100 mg/kg, oral, Female, B6C3F1
Rat [7] = assay: concentration in plasma after dosing; details: 4 h; dosed: 2-Hydroxy-4-methoxybenzophenone; 500 mg/kg; oral; Male; F344
Rat [8] = assay: concentration in plasma after dosing; details: dosed: 2-Hydroxy-4-methoxybenzophenone, 100 mg/kg, oral, Male, F344
Rat [9] = assay: concentration in plasma after dosing; details: dosed: Methyleugenol, 37 mg/kg, iv, Female, F344
Rat [10] = assay: concentration in plasma after dosing; details: dosed: Methyleugenol, 37 mg/kg, oral, Female, F344/N
Rat [11] = assay: concentration in plasma after dosing; details: dosed: Methyleugenol, 37 mg/kg, oral, Male, F344/N
Rat [12] = assay: concentration in liver after dosing; details: 24 h; dosed: Perfluorohexane-1-sulphonic acid – potassium salt; 16 mg/kg; oral; Female; F344
Rat [13] = assay: concentration in brain after dosing; details: 6 h; dosed: Perfluorohexane-1-sulphonic acid – potassium salt; 16 mg/kg; oral; Female; F344
Rat [14] = assay: concentration in plasma after dosing; details: dosed: Perfluorohexane-1-sulphonic acid – potassium salt, 4 mg/kg, oral, Male, F344
Rat [15] = assay: concentration in kidney after dosing; details: 12 h; dosed: Perfluorohexane-1-sulphonic acid – potassium salt; 16 mg/kg; oral; Female; F344
Rat [16] = assay: concentration in brain after dosing; details: 3 h; dosed: Perfluorohexane-1-sulphonic acid – potassium salt; 16 mg/kg; oral; Female; F344
Rat [17] = assay: concentration in kidney after dosing; details: 528 h; dosed: Perfluorohexane-1-sulphonic acid – potassium salt; 16 mg/kg; oral; Female; F344
Rat [18] = assay: concentration in plasma after dosing; details: 12 h; dosed: Primidone; 130 mg/kg; oral; Female; F344
Rat [19] = assay: concentration in plasma after dosing; details: 0.25 h; dosed: Primidone; 30 mg/kg; oral; Male; F344
Rat [20] = assay: concentration in plasma after dosing; details: 12 h; dosed: Primidone; 80 mg/kg; oral; Female; Harlan Sprague-Dawley
Rat [21] = assay: concentration in plasma after dosing; details: 50 min; dosed: Pyridine; 10 mg/kg; iv; Male; F344
Rat [22] = assay: concentration in plasma after dosing; details: 0.25 h; dosed: Pyridine; 10 mg/kg; iv; Male; F344
Rat [23] = assay: concentration in plasma after dosing; details: dosed: Pyridine, 5 mg/kg, oral, Male, F344
Rat [24] = assay: concentration in plasma after dosing; details: dosed: Pyridine, 5 mg/kg, oral, Male, F344; remark: listed apart in the source
Rat [25] = assay: concentration in plasma after dosing; details: 1.5 h; dosed: alpha-Thujone; 50 mg/kg; oral; Female; Harlan Sprague Dawley
Rat [26] = assay: concentration in plasma after dosing; details: 0.5 h; dosed: alpha-Thujone; 50 mg/kg; oral; Male; Harlan Sprague Dawley
Rat [27] = assay: concentration in brain after dosing; details: 5 min; dosed: alpha-Thujone; 25 mg/kg; oral; Male; Harlan Sprague Dawley
Rat [28] = assay: concentration in plasma after dosing; details: 3 h; dosed: alpha-Thujone; 25 mg/kg; oral; Male; Harlan Sprague Dawley
Rat [29] = assay: concentration in brain after dosing; details: 10 min; dosed: alpha-Thujone; 50 mg/kg; oral; Female; Harlan Sprague Dawley
Rat [30] = assay: concentration in plasma after dosing; details: 2 min; dosed: alpha-Thujone; 25 mg/kg; oral; Male; Harlan Sprague Dawley
Rat [31] = assay: concentration in plasma after dosing; details: 1.5 h; dosed: alpha-Thujone; 50 mg/kg; oral; Male; Harlan Sprague Dawley
Rat [32] = assay: concentration in brain after dosing; details: 10 min; dosed: alpha-Thujone; 25 mg/kg; oral; Male; Harlan Sprague Dawley

O=C(O)COc1ccc(Cl)cc1Cl [2,4-Dichlorophenoxyacetic acid]
Hamster
Details	concentration in plasma [ng/mL]
0.25 h	21800
0.5 h	8620
1 h	1740
1.5 h	761
2 h	1360
2.5 h	115
5 min	25700
6 h	466

O=C(c1ccccc1)c1ccc(O)cc1O [2,4-Dihydroxybenzophenone]
Details	concentration in plasma [ng/mL]
Mouse [1]	1980
Mouse [3]	437
Rat [4]	285
Rat [5]	91
Rat [7]	181

concentration in plasma [ng/mL]
Details	0.25 h	2 h	2.5 min	4 h	10 min
Mouse [6]	276	92.3	63.7	–	130
Rat [2]	33	–	–	90.4	–
Rat [8]	61.2	–	–	48.4	–

C=CCc1ccc(OC)c(OC)c1 [Methyleugenol]
Details	concentration in plasma [ng/mL]
Rat [9], 0.25 h	9200
Rat [9], 1.5 h	738
Rat [10], 2 h	25.2
Rat [10], 2 min	13.3
Rat [11], 2 h	32
Rat [11], 10 min	268

O=S(=O)([O-])C(F)(F)C(F)(F)C(F)(F)C(F)(F)C(F)(F)C(F)(F)F.[K+] [Perfluorohexane-1-sulphonic acid – potassium salt]
Details	concentration in brain [ng/g]	concentration in kidney [ng/g]	concentration in liver [ng/g]
Rat [12]	–	–	53400
Rat [13]	1620	–	–
Rat [15]	–	37000	–
Rat [16]	1090	–	–
Rat [17]	–	10000	–

Rat [14]
Details	concentration in plasma [ng/mL]
3 h	28000
24 h	31600
1200 h	3240

CCC1(c2ccccc2)C(=O)NCNC1=O [Primidone]
Details	concentration in plasma [ng/mL]
Rat [18]	3100
Rat [19]	6800
Rat [20]	1400

c1ccncc1 [Pyridine]
Details	concentration in plasma [ng/mL]
Rat [21]	2310
Rat [22]	4870

concentration in plasma [ng/mL]
Details	0.5 h	4 h	5 min	6 h
Rat [23]	3170	–	–	1620
Rat [24]	–	2550	2490	–

CC(C)[C@]12CC(=O)[C@H](C)[C@H]1C2 [alpha-Thujone]
Details	concentration in brain [ng/g]	concentration in plasma [ng/mL]
Rat [25]	–	323
Rat [26]	–	2180
Rat [27]	62.6	–
Rat [28]	–	131
Rat [29]	1800	–
Rat [30]	–	18
Rat [31]	–	360
Rat [32]	765	–
